Test results as given in ChEMBL document CHEMBL2062453, “Lead optimization through VLAK protocol: new annelated pyrrolo-pyrimidine derivatives as antitumor agents” (2012).

Experiments:
Assay type in all cases: functional
CCRF-CEM = assay: Cytotoxicity against human CCRF-CEM cells assessed as cell growth at 10 uM after 48 hrs by SRB assay relative to control; conditions: read-out: Activity
Outline: (§1)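 NCI primary screen of about 60 human tumour lines. Cells inoculated and preincubated, then a single test concentration added and cultures incubated 48 h. Result given as percent growth (G%) of treated versus untreated control cells.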

HL-60(TB) = assay: Cytotoxicity against human HL-60(TB) cells assessed as cell growth at 10 uM after 48 hrs by SRB assay relative to control; conditions: HL-60, 48 h, read-out: Activity
K562 = assay: Cytotoxicity against human K562 cells assessed as cell growth at 10 uM after 48 hrs by SRB assay relative to control; conditions: K562, 48 h, read-out: Activity; outline: as §1
SR = assay: Cytotoxicity against human SR cells assessed as cell growth at 10 uM after 48 hrs by SRB assay relative to control; conditions: read-out: Activity
Outline: (§2)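 NCI single-dose primary screen across about 60 human tumour lines. Each line was inoculated and preincubated on microtiter plates, then exposed to one concentration of agent for 48 h. Growth is reported as percent growth (G%) of treated cells versus untreated control cells.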

A549 = assay: Cytotoxicity against human A549 cells assessed as cell growth at 10 uM after 48 hrs by SRB assay relative to control; conditions: A549, 48 h, read-out: Activity; outline: as §1
NCI-H23 = assay: Cytotoxicity against human NCI-H23 cells assessed as cell growth at 10 uM after 48 hrs by SRB assay relative to control; conditions: NCI-H23, 48 h, read-out: Activity
COLO 205 = assay: Cytotoxicity against human COLO205 cells assessed as cell growth at 10 uM after 48 hrs by SRB assay relative to control; conditions: COLO 205, 48 h, read-out: Activity; outline: as §1
HCC 2998 = assay: Cytotoxicity against human HCC2998 cells assessed as cell growth at 10 uM after 48 hrs by SRB assay relative to control; conditions: HCC 2998, 48 h, read-out: Activity; outline: as §1
SF-268 = assay: Cytotoxicity against human SF268 cells assessed as cell growth at 10 uM after 48 hrs by SRB assay relative to control; conditions: SF-268, 48 h, read-out: Activity
SF-295 = assay: Cytotoxicity against human SF295 cells assessed as cell growth at 10 uM after 48 hrs by SRB assay relative to control; conditions: SF-295, 48 h, read-out: Activity
SF-539 = assay: Cytotoxicity against human SF539 cells assessed as cell growth at 10 uM after 48 hrs by SRB assay relative to control; conditions: SF-539, 48 h, read-out: Activity
SNB-19 = assay: Cytotoxicity against human SNB19 cells assessed as cell growth at 10 uM after 48 hrs by SRB assay relative to control; conditions: SNB-19, 48 h, read-out: Activity
SNB-75 = assay: Cytotoxicity against human SNB75 cells assessed as cell growth at 10 uM after 48 hrs by SRB assay relative to control; conditions: SNB-75, 48 h, read-out: Activity
LOX IMVI = assay: Cytotoxicity against human LOXIMVI cells assessed as cell growth at 10 uM after 48 hrs by SRB assay relative to control; conditions: read-out: Activity; outline: as §1
M14 = assay: Cytotoxicity against human M14 cells assessed as cell growth at 10 uM after 48 hrs by SRB assay relative to control; conditions: M14, 48 h, read-out: Activity; outline: as §1
MDA-MB-435 = assay: Cytotoxicity against human MDA-MB-435 cells assessed as cell growth at 10 uM after 48 hrs by SRB assay relative to control; conditions: MDA-MB-435, 48 h, read-out: Activity
SK-MEL-2 = assay: Cytotoxicity against human SK-MEL-2 cells assessed as cell growth at 10 uM after 48 hrs by SRB assay relative to control; conditions: SK-MEL-2, 48 h, read-out: Activity
SK-MEL-28 = assay: Cytotoxicity against human SK-MEL-28 cells assessed as cell growth at 10 uM after 48 hrs by SRB assay relative to control; conditions: SK-MEL-28, 48 h, read-out: Activity
UACC-62 = assay: Cytotoxicity against human UACC62 cells assessed as cell growth at 10 uM after 48 hrs by SRB assay relative to control; conditions: UACC-62, 48 h, read-out: Activity; outline: as §2
OVCAR-4 = assay: Cytotoxicity against human OVCAR4 cells assessed as cell growth at 10 uM after 48 hrs by SRB assay relative to control; conditions: OVCAR-4, 48 h, read-out: Activity
OVCAR-5 = assay: Cytotoxicity against human OVCAR5 cells assessed as cell growth at 10 uM after 48 hrs by SRB assay relative to control; conditions: OVCAR-5, 48 h, read-out: Activity
OVCAR-8 = assay: Cytotoxicity against human OVCAR8 cells assessed as cell growth at 10 uM after 48 hrs by SRB assay relative to control; conditions: OVCAR-8, 48 h, read-out: Activity
NCI/ADR-RES = assay: Cytotoxicity against human NCI/ADR-RES cells assessed as cell growth at 10 uM after 48 hrs by SRB assay relative to control; conditions: read-out: Activity
786-0 = assay: Cytotoxicity against human 786-0 cells assessed as cell growth at 10 uM after 48 hrs by SRB assay relative to control; conditions: 786-0, 48 h, read-out: Activity; outline: as §1
ACHN = assay: Cytotoxicity against human ACHN cells assessed as cell growth at 10 uM after 48 hrs by SRB assay relative to control; conditions: read-out: Activity; outline: as §1
RXF 393 = assay: Cytotoxicity against human RXF393 cells assessed as cell growth at 10 uM after 48 hrs by SRB assay relative to control; conditions: RXF 393, 48 h, read-out: Activity
SN12C = assay: Cytotoxicity against human SN12C cells assessed as cell growth at 10 uM after 48 hrs by SRB assay relative to control; conditions: read-out: Activity
TK-10 = assay: Cytotoxicity against human TK10 cells assessed as cell growth at 10 uM after 48 hrs by SRB assay relative to control; conditions: TK-10, 48 h, read-out: Activity; outline: as §2
UO-31 = assay: Cytotoxicity against human UO31 cells assessed as cell growth at 10 uM after 48 hrs by SRB assay relative to control; conditions: UO-31, 48 h, read-out: Activity; outline: as §2
PC-3 = assay: Cytotoxicity against human PC3 cells assessed as cell growth at 10 uM after 48 hrs by SRB assay relative to control; conditions: PC-3, 48 h, read-out: Activity
MDA-MB-231 = assay: Cytotoxicity against human MDA-MB-231 cells assessed as cell growth at 10 uM after 48 hrs by SRB assay relative to control; conditions: MDA-MB-231, 48 h, read-out: Activity; outline: as §1
BT-549 = assay: Cytotoxicity against human BT549 cells assessed as cell growth at 10 uM after 48 hrs by SRB assay relative to control; conditions: BT-549, 48 h, read-out: Activity; outline: as §1
MDA-MB-468 = assay: Cytotoxicity against human MDA-MB-468 cells assessed as cell growth at 10 uM after 48 hrs by SRB assay relative to control; conditions: MDA-MB-468, 48 h, read-out: Activity

Row | Structure (SMILES) | growth at 10 µM (CCRF-CEM) [%] | growth at 10 µM (HL-60(TB)) [%] | growth at 10 µM (K562) [%] | growth at 10 µM (SR) [%] | growth at 10 µM (A549) [%] | growth at 10 µM (NCI-H23) [%] | growth at 10 µM (COLO 205) [%] | growth at 10 µM (HCC 2998) [%] | growth at 10 µM (SF-268) [%] | growth at 10 µM (SF-295) [%] | growth at 10 µM (SF-539) [%] | growth at 10 µM (SNB-19) [%] | growth at 10 µM (SNB-75) [%] | growth at 10 µM (LOX IMVI) [%] | growth at 10 µM (M14) [%] | growth at 10 µM (MDA-MB-435) [%] | growth at 10 µM (SK-MEL-2) [%] | growth at 10 µM (SK-MEL-28) [%] | growth at 10 µM (UACC-62) [%] | growth at 10 µM (OVCAR-4) [%] | other results
1 | CSC1=Nc2c(c(C)c(C)n2CCCC(=O)O)C2=NC(=O)CN12 | 105 | 95 | 93 | 122 | 117 | 109 | 137 | 118 | 114 | 122 | 86 | 107 | 111 | 93 | 110 | 119 | 111 | 110 | 111 | 104 | growth at 10 µM (OVCAR-5): 117%; growth at 10 µM (OVCAR-8): 111%; growth at 10 µM (NCI/ADR-RES): 114%; growth at 10 µM (786-0): 109%; growth at 10 µM (ACHN): 108%; growth at 10 µM (RXF 393): 122%; growth at 10 µM (SN12C): 115%; growth at 10 µM (TK-10): 121%; growth at 10 µM (UO-31): 88%; growth at 10 µM (PC-3): 98%; growth at 10 µM (MDA-MB-231): 100%; growth at 10 µM (BT-549): 105%; growth at 10 µM (MDA-MB-468): 97%
2 | CSC1=Nc2c(c(C)c(-c3ccccc3)n2CCCCl)C2=NC(=O)CN12 | 52 | 27 | 19 | 13 | 74 | 78 | 79 | 72 | 77 | 43 | 62 | 81 | 21 | 50 | 31 | -31 | 75 | 56 | 37 | 76 | growth at 10 µM (OVCAR-5): 86%; growth at 10 µM (OVCAR-8): 88%; growth at 10 µM (NCI/ADR-RES): 58%; growth at 10 µM (786-0): 78%; growth at 10 µM (ACHN): 88%; growth at 10 µM (RXF 393): 95%; growth at 10 µM (SN12C): 86%; growth at 10 µM (TK-10): 105%; growth at 10 µM (UO-31): 57%; growth at 10 µM (PC-3): 69%; growth at 10 µM (MDA-MB-231): 65%; growth at 10 µM (BT-549): 61%; growth at 10 µM (MDA-MB-468): 47%
3 | CCOC(=O)CCCn1c2c(c(C)c1-c1ccccc1)C1=NC(=O)CN1C(SC)=N2 | 71 | 90 | 90 | 94 | 108 | 110 | 129 | 127 | 105 | 98 | 84 | 106 | 80 | 93 | 107 | 111 | 114 | 100 | 95 | 94 | growth at 10 µM (OVCAR-5): 111%; growth at 10 µM (OVCAR-8): 99%; growth at 10 µM (NCI/ADR-RES): 95%; growth at 10 µM (786-0): 100%; growth at 10 µM (ACHN): 112%; growth at 10 µM (RXF 393): 108%; growth at 10 µM (SN12C): 127%; growth at 10 µM (TK-10): 123%; growth at 10 µM (UO-31): 85%; growth at 10 µM (PC-3): 93%; growth at 10 µM (MDA-MB-231): 130%; growth at 10 µM (BT-549): 107%; growth at 10 µM (MDA-MB-468): 87%
